This is an account of results in ChEMBL document CHEMBL1133137, “Synthesis and biological effects of a new series of 2-amino-3-benzoylthiophenes as allosteric enhancers of A1-adenosine receptor” (Bioorg Med Chem Lett, 2000).

Assay type in all cases: functional, cell-based
Assay [1] addresses T1, Adenosine receptor A1 (Homo sapiens) (UniProt P30542).
T1 sequence (whole entry): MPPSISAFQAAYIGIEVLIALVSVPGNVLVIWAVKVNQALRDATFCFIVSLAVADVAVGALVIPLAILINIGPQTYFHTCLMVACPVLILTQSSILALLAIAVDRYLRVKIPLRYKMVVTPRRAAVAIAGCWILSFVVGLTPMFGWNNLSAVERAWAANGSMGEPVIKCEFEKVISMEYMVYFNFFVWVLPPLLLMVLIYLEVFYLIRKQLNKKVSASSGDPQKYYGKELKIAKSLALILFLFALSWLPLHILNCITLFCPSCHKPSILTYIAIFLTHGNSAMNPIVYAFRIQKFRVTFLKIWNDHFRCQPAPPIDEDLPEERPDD
Nature of the assay: Percent response to 10 uM PD-81723 on CHO cells expressing human A1-adenosine receptor at 0.1 uM; An increase of cAmp content of cells. The procedure, abridged: (§1)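 CHO cells stably expressing recombinant human A1 receptors (~8000 fmol/mg protein), thawed from low-passage frozen stocks, grown to confluence over 48–72 h in Ham's F-12 with 10% FBS and G-418. Test compound incubated 6 min at 36 °C with 0.05–0.1 nM CPA. Reaction stopped with HCl (final 50 mM). cAMP in acid extracts measured by radioimmunoassay. Reduction normalized to the response to 10 μM PD 81,723.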

In assay [2] the target is T1, Adenosine receptor A1 (Homo sapiens). Nature of the assay: The compound was tested for its percentage of response to 10 uM of PD-81723 on CHO cells expressing the cloned human A1-adenosine receptor at 1 uM. The procedure, abridged:
as §1

Assay [3] has the same target. Nature of the assay: Percentage of response to 10 uM of PD-81723 on CHO cells expressing the cloned human A1-adenosine receptor at 1 uM; An increase of cAmp content of cells. The procedure, abridged: as §1
The target is the same in assay [4]. Nature of the assay: The compound was tested for its percentage of response to 10 uM of PD-81723 on CHO cells expressing the cloned human A1-adenosine receptor at 10 uM. The procedure, abridged: as §1
For assay [5] the target is unchanged. Kind of assay: Percentage of response to 10 uM of PD-81723 on CHO cells expressing the cloned human A1-adenosine receptor at 10 uM; An increase of cAmp content of cells. The procedure, abridged: as §1
For assay [6] the target is unchanged. Nature of the assay: The compound was tested for its percentage of response to 10 uM of PD-81723 on CHO cells expressing the cloned human A1-adenosine receptor at 0.1; change of less than 5% of allosteric enhancement. In outline: as §1
For assay [7] the target is unchanged. Nature of the assay: The compound was tested for its percentage of response to 10 uM of PD-81723 on CHO cells expressing the cloned human A1-adenosine receptor at 0.1 uM concentration; change of less than 5% of allosteric enhancement. The procedure, abridged: as §1
The target is the same in assay [8]. Nature of the assay: Percentage of response to 10 uM of PD-81723 on CHO cells expressing the cloned human A1-adenosine receptor at 10 uM concentration. The procedure, abridged:
as §1

Assay [9] has the same target. Kind of assay: The compound was tested for its percentage of response to 10 uM of PD-81723 on CHO cells expressing the cloned human A1-adenosine receptor at 0.1 uM concentration; change of less than 5% of allosteric enhancement. The procedure, abridged: as §1
The target is the same in assay [10]. Kind of assay: The compound was tested for its percentage of response to 10 uM of PD-81723 on CHO cells expressing the cloned human A1-adenosine receptor at 1 uM concentration; change of less than 5% of allosteric enhancement. In outline:
as §1

For assay [11] the target is unchanged. Nature of the assay: The compound was tested for its percentage of response to 10 uM of PD-81723 on CHO cells expressing the cloned human A1-adenosine receptor at 10 uM concentration; change of less than 5% of allosteric enhancement. The procedure, abridged:
as §1

Take `Nc1sc2c(c1C(=O)c1ccc(Cl)cc1)CCN(CCc1ccc([N+](=O)[O-])cc1)C2`: the Response result in assay [1] is “Increased cAMP”; in assay [2], 13%; in assay [3] it was “Increased cAMP”; in [4], 31%; in [5], “Increased cAMP”.
For the compound `Nc1sc2c(c1C(=O)c1ccc(Cl)cc1)CCN(C(=O)OCc1ccccc1)C2`, the results for the Response in assay [6], in assay [3] and in [5] were below 5%, “Increased cAMP” and “Increased cAMP”, respectively.
For `Cc1sc(N)c(C(=O)c2ccccc2)c1C`, the figures for the Response in assay [7], in [3] and in [8] were below 5%, “Increased cAMP” and 19%, respectively.
Take `Nc1sc2c(c1C(=O)c1ccc(Br)cc1)CCNC2`: the Response in [9], in [10] and in assay [11] was below 5% in each case.
